The text below walks through data of ChEMBL document CHEMBL4145448, “Broad activity of diphenyleneiodonium analogues against Mycobacterium tuberculosis, malaria parasites and bacterial pathogens” (Eur J Med Chem, 2018).

In brackets after ≈: the same amount, converted by molar mass.

Data set [1] in a line: Cytotoxicity against human HepG2 cells after 24 hrs in presence of 1% FBS by resazurin dye based assay. It is filed as cell-based. The gist of the method:
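HepG2 cells seeded at 4000/well in DMEM with 1% FBS and allowed to attach for 24 h at 37 °C, 5% CO2. Compounds added from 300 to 0.14 µM in 3-fold steps and incubated 24 h. 10 µM resazurin added for 2 h, fluorescence read at ex/em 560/590. Percent viability computed relative to untreated and negative controls, duplicate wells.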

In data set [2] the test system is Plasmodium falciparum. The data set is described as follows: Growth inhibition of CQ-sensitive GFP-fused Plasmodium falciparum D10 after 90 hrs by ethidium bromide staining based flow cytometry. In kind it is functional, organism-based. The settings on record: D10, 90 h. In short, it runs like this: (§1)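 Parasites cultured in human O+ erythrocytes in RPMI-HEPES pH 7.4 with hypoxanthine, NaHCO3, gentamicin and 0.5% Albumax II under 1% O2/4% CO2 at 37 °C. Synchronised to rings with heparin plus sorbitol. Set up at 1% parasitaemia and 1% haematocrit with 10x compound added. Cultured 90 h to next-cycle trophozoites. Stained with 10 µg/mL ethidium bromide for 1 h, washed, parasitaemia counted by flow cytometry with GFP gating.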

Data set [3] can be described thus: Selectivity index, ratio of CC50 for human HepG2 cells in presence of 10% FBS to IC50 for CQ-sensitive GFP-fused Plasmodium falciparum D10. The conditions noted are these: read-out: Ratio IC50. In kind it is toxicity.
The nature of data set [4]: Cytotoxicity against human HepG2 cells after 24 hrs in presence of 10% FBS by resazurin dye based assay. It is filed as cell-based. The gist of the method: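 HepG2 cells seeded at 4000/well in DMEM with 10% FBS and allowed to attach for 24 h at 37 °C, 5% CO2. Compounds added from 300 to 0.14 µM in 3-fold steps and incubated 24 h. 10 µM resazurin added for 2 h, fluorescence read at ex/em 560/590. Percent viability computed relative to untreated and negative controls, duplicate wells.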
A general note: Resazurin is reduced to fluorescent resorufin, in cell work by metabolically active cells.

Data set [5] is described as follows: Selectivity index, ratio of CC50 for human HepG2 cells in presence of 10% FBS to MIC for Mycobacterium tuberculosis H37Rv ATCC 25618. In kind it is toxicity. The settings on record: read-out: Selectivity Index.
Data set [6] is described as follows: Selectivity index, ratio of CC50 for human HepG2 cells in presence of 1% FBS to MIC for Mycobacterium tuberculosis H37Rv ATCC 25618. In kind it is toxicity. The settings on record: read-out: Selectivity Index.
The nature of data set [7]: Selectivity index, ratio of CC50 for human HepG2 cells in presence of 1% FBS to IC50 for CQ-sensitive GFP-fused Plasmodium falciparum D10. In kind it is toxicity. The settings on record: read-out: Ratio IC50.
Data set [8] concerns Mycobacterium tuberculosis. The data set is described as follows: Antimycobacterial activity against Mycobacterium tuberculosis H37Rv ATCC 25618 after 7 days by resazurin dye based assay. The settings on record: H37Rv ATCC 25618, 168 h. In kind it is functional. In short, it runs like this:
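H37Rv grown at 37 °C in 7H9 with 10% ADC, 0.5% glycerol and 0.02% tyloxapol. Compounds serially diluted in water, 0 to 10 µM, in triplicate. Culture adjusted to OD600 0.001 and incubated 7 days at 37 °C. Resazurin (0.05% w/v) added for 4-24 h and fluorescence read at 590 nm. MIC is the lowest concentration giving complete growth inhibition versus untreated. Rifampicin served as control.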

Data set [9] is described as follows: Selectivity index, ratio of CC50 for human HepG2 cells in presence of 10% FBS to IC50 for drug-resistant GFP-fused Plasmodium falciparum D10. In kind it is toxicity. The conditions noted are these: read-out: Ratio IC50.
The subject of data set [10] is Plasmodium falciparum. The data set is described as follows: Growth inhibition of […] GFP-fused Plasmodium falciparum D10 after 90 hrs by ethidium bromide staining based flow cytometry. It is filed as functional, organism-based. The conditions noted are these: D10, 90 h. The gist of the method:
as §1
For orientation: A flow cytometer gives signals particle by particle.

Data set [11] is described as follows: Selectivity index, ratio of CC50 for human HepG2 cells in presence of 1% FBS to IC50 for drug-resistant GFP-fused Plasmodium falciparum D10. The settings on record: read-out: Ratio IC50. In kind it is toxicity.

What is called CC50 is the concentration at which the toxic effect on the cells reaches its halfway point. One may read the IC50 as the concentration that inhibits the measured activity by half. A higher IC50 goes with weaker potency. One may read the MIC as the lowest concentration found to suppress growth. Lower therefore signals greater potency. On to `Clc1cccc2c1[I+]c1cccc(Cl)c1-2`, for which the CC50 at 24 h in data set [1] was 84.6 nM; in data set [4], 544 nM. The IC50 in the data set with Plasmodium falciparum [2] came to 360 nM. For the same compound, the selectivity ratio in data set [3] was 1.5; in data set [5], 2.1; in data set [6], 0.32; in data set [7], 0.23. The compound also came in with an MIC in [8] of 0.26 µM.
Turning to `COc1ccc(Cl)c2c1[I+]c1ccccc1-2`, the CC50 at 24 h stood at 150 nM in data set [1] and 224 nM in data set [4]. Further, it took 130 nM to reach half-maximal inhibition with Plasmodium falciparum [2] (IC50). Moreover, the selectivity ratio in data set [3] stood at 1.75; in data set [5], 0.44; in [6] it was 0.31; in [7], 1.2. In [8], this compound had an MIC of 0.51 µM.
On to `Cc1ccc(Cl)c2c1[I+]c1ccccc1-2`, for which the CC50 at 24 h in data set [1] was 93 nM; in [4] it was 349 nM. The compound further showed an IC50 in the data set on Plasmodium falciparum [2] of 110 nM. The selectivity ratio turned out to be 3.1 in data set [3], 2.8 in data set [5], 0.74 in [6] and 0.82 in data set [7]. The lowest concentration to inhibit growth in data set [8] (MIC) was 0.13 µM.
On to `Clc1ccc(Cl)c2c1[I+]c1ccccc1-2`, for which the CC50 at 24 h in data set [1] was 894 nM; in data set [4], 1850 nM. The half-maximal inhibitory concentration (IC50) with Plasmodium falciparum [2] is above 1000 nM. Also, the selectivity ratio stood at 3.7 in [5] and 1.8 in data set [6]. This compound gave an MIC in data set [8] of 0.5 µM.
Take `Fc1cccc2c1-c1c(Cl)cccc1[I+]2`: the values for the CC50 at 24 h in [1] and in data set [4] were 392 nM and 833 nM, respectively. The compound also yielded an IC50 in the data set with Plasmodium falciparum [2] above 1000 nM. In addition, the selectivity ratio in data set [3] was below 0.83; in data set [5], 0.8; in [6] it was 0.38. This compound came in with an MIC in data set [8] of 1 µM.
`CO[C@H]1/C=C/O[C@@]2(C)Oc3c(C)c(O)c4c(O)c(c(/C=N/N5CCN(C)CC5)c(O)c4c3C2=O)NC(=O)/C(C)=C\C=C\[C@H](C)[C@H](O)[C@@H](C)[C@@H](O)[C@@H](C)[C@H](OC(C)=O)[C@@H]1C` [RIFAMPIN]: in [8], the MIC is 0.3 to 0.61 µM (≈ 0.247 to 0.502 µg/mL).
In the case of `Fc1ccc(Cl)c2c1[I+]c1ccccc1-2`, the CC50 at 24 h in data set [1] worked out at 930 nM; in data set [4] it was 2720 nM. Also, in the data set on Plasmodium falciparum [2], the IC50 is above 1000 nM. Besides, the selectivity ratio in data set [5] worked out at 10; in data set [6], 3.4. This compound also registered an MIC in data set [8] of 0.27 µM.
Turning to `Fc1cccc2c1-c1cccc(Cl)c1[I+]2`, the CC50 at 24 h in [1] was found to be 52.4 nM; in data set [4] it was 386 nM. Moreover, in the data set on Plasmodium falciparum [2], the IC50 is 190 nM. Besides, the selectivity ratio in [3] was 2.1; in data set [5], 1.4; in [6], 0.19; in data set [7] it was 0.28. Also, the lowest concentration to inhibit growth in [8] (MIC) was 0.27 µM.
As for `Cc1cccc2c1-c1cccc(Cl)c1[I+]2`, the CC50 at 24 h in data set [1] worked out at 60.1 nM; in data set [4], 486 nM. In the data set with Plasmodium falciparum [2], this compound yielded an IC50 of 110 nM. For the same compound, the selectivity ratio in data set [3] was 5.1; in data set [5] it was 1.8; in [6], 0.22; in data set [7], 0.63. The compound also showed an MIC in data set [8] of 0.27 µM.
Turning to `FC(F)(F)c1cccc2c1-c1ccccc1[I+]2`, the figures for the CC50 at 24 h in data set [1] and in data set [4] were 23.6 nM and 94.7 nM, respectively. Further, the figures for the IC50 in the data set on Plasmodium falciparum [2] and in the data set on Plasmodium falciparum [10] were 130 nM and 140 nM, respectively. The selectivity ratio was 0.7 in [9]; 0.72 in [3]; 0.36 in data set [5]; 0.09 in data set [6]; 0.18 in data set [7]; 0.18 in data set [11]. Moreover, in data set [8], inhibition of growth (MIC) required 0.26 µM.
Take `Fc1cccc2c1-c1c(F)cccc1[I+]2`: the CC50 at 24 h turned out to be 88.6 nM in [1] and 161 nM in data set [4]. This compound showed an IC50 with Plasmodium falciparum [2] of 840 nM. Further, the selectivity ratio was 0.19 in data set [3], 0.58 in data set [5], 0.32 in data set [6] and 0.11 in data set [7]. The compound further returned an MIC in data set [8] of 0.28 µM.
As to `FC(F)(F)Oc1cccc2c1-c1ccccc1[I+]2`, the CC50 at 24 h worked out at 50.3 nM in [1] and 251 nM in data set [4]. It took 130 nM to reach half-maximal inhibition in the data set with Plasmodium falciparum [2] (IC50). Further, the selectivity ratio in data set [3] amounted to 1.9; in data set [5] it was 0.99; in data set [6], 0.21; in [7] it was 0.39. For the same compound, the MIC in [8] was determined as 0.25 µM.
